# This sample holds only a part of the variants without activity.
# B1: tRNA (parent)
# chain: GUUCCGUUGGCGUAAUGGUAACGCGUCUCCCUCCUAAGGAGAAGACUGCGGGUUCGAGUCCCGUACGGAACG
# Variants of: B1
# Assay: yeast fitness relative to wild type (ratio to wild type); higher = fitter; tRNA-Arg(CCU), competitive growth, 37 C, YPD
# Procedure, shortened: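 Genotype frequency changes were the basis for Darwinian fitness relative to wild type. The frequencies came from 100-nucleotide paired-end sequencing of gene amplicons from the start population and each end population of pooled yeast strains with tRNA-Arg(CCU) gene variants at the native locus. Competition ran in YPD at 37°C for 24 hours in six replicates, genotypes needed ≥ 100 starting reads, and estimates < 0.5 were set to 0.5.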
row,Variant,yeast fitness
1,G9C A21G A42G,≤ 0.5
2,G23A C29G A57G C66G,≤ 0.5
3,C33G A36C C49A C60G A70U,≤ 0.5
4,G9A C27G C31U C46G G51C A70U,≤ 0.5
5,G41C U54A,0.667
6,G10C G58C G67A,≤ 0.5
7,U13A A20G C24U U35C C49U C60A C66G,≤ 0.5
8,C22G A45C G52C A57U,0.549
9,G23C C30A U64C,≤ 0.5
10,G10A A36C A70G,≤ 0.5
11,G12C G23C A42U G44C U54A,≤ 0.5
12,G12A U13C C49U,0.674
13,U7A G9A U13A A43G G56A,≤ 0.5
14,U19A C29U C55A A57C U59C,≤ 0.5
15,A21C C27A,0.545
16,U2G U16G C27A A36C G51A,0.536
17,U2A A15G A45U G48A C66G,≤ 0.5
18,U3A C33G A43G G58A G67A A69U,≤ 0.5
19,U7C G9A U13C A21U G56A,≤ 0.5
20,C34U G38C,0.605
21,C29G U47C,0.75
22,G41C A43U G68U,≤ 0.5
23,A42U A57U,0.682
24,C4U C5G C29G C31G A37C,0.627

row,Variant,yeast fitness
1,G10C A42U C46G,≤ 0.5
2,U28C G58C,0.912
3,U7A C31U,0.683
4,C24G A36G A57G,0.533
5,A14C U35C,0.695
6,G10C U26A U59C C66U,≤ 0.5
7,C11U U54C C61U,≤ 0.5
8,C4G G17A C55U A70G,≤ 0.5
9,U64G,0.993
10,C11U U16C C24U,0.591
11,C4U C29U C31A C55U A57C,≤ 0.5
12,C33U A40U G56C,≤ 0.5
13,C11G A15U G58U C66A A70C,≤ 0.5
14,A36C A43C C66A,0.731
15,G10C G17A A20U,≤ 0.5
16,C4U G9A C49U G50A,0.644
17,U26A G39U A45C,≤ 0.5
18,U2C C66U A69U,0.603
19,G9A C22U C30G C61U,≤ 0.5
20,U8C C24U A65C,0.59
21,U16A U26A C30G U59C,≤ 0.5
22,C5G C55G A65C G67A,≤ 0.5
23,C4G G12U A14C C49G A57U C61G,≤ 0.5
24,G10A A20C C61A C62U G63U C66A,0.646

row,Variant,yeast fitness
1,C46A G67C,0.896
2,A20C C29U C49G A70U,≤ 0.5
3,C5G G9C A43G A70U,≤ 0.5
4,G9C A40U G41A,≤ 0.5
5,C11G U35A C62A C66G,≤ 0.5
6,C61U G68U,0.639
7,U16A U19G C33U A40C G41A A43C C61G,≤ 0.5
8,C24U C55G,0.638
9,C29G U35A G48C,≤ 0.5
10,G12A C61G,0.605
11,A15U A45G C49G,≤ 0.5
12,C31A A43U A57G,0.559
13,C24U C30A A37G,0.593
14,G38C G50C,0.562
15,U7C C22U C29G G56A A70U,≤ 0.5
16,U2G C55U C62G C66A,0.577
17,C4U G10A A15C A57C C66G,≤ 0.5
18,G17A C31A,0.706
19,A65G A69C,0.984
20,A45G C55A G58C,0.537
21,G10C G39A,0.563
22,A21U C27G C33U C34A G51C A57C,≤ 0.5
23,A40U U53A,0.774
24,G9C C27G G44A A57G,0.691

row,Variant,yeast fitness
1,C11U G41A,0.902
2,C5G U13G C27G C30A,≤ 0.5
3,U28C A70U,0.87
4,U2C U3A C24A C27U G56C C66U,0.562
5,C4U U8A U32G U35A C62U A69C,≤ 0.5
6,U3C C46A,0.912
7,U13C A15G C29A,0.508
8,C11U A14G A65U G68A,0.617
9,A14C A20G A42C G48C,≤ 0.5
10,U19A C49A,0.642
11,A45U A57U,0.744
12,U19C A20C A70U,0.65
13,G6A U7G C24A U26C,≤ 0.5
14,G50C C55U A69G,0.554
15,U32C G68A,0.921
16,C22U C31A C34U A36C A45C C61U U64A,≤ 0.5
17,A15C A36U A69U,0.509
18,G48C A57G,0.705
19,G9A A21U,0.693
20,C27A A40G C61G,0.614
21,C5G A20C C29G G38C,0.529
22,G9A G38C G41C A45G,≤ 0.5
23,U13A A57C,0.604
24,U16A A40U,1

row,Variant,yeast fitness
1,G6A U8C A20C C27U,≤ 0.5
2,C46U G68U,0.857
3,C5U G6A C66U,0.975
4,C49G G51A,0.637
5,C33G G41A A42G C46G,≤ 0.5
6,U3A C27G C31U C33U A42C G58C,≤ 0.5
7,C27G G52A,0.941
8,C11A C31A G38U G44C A65G,≤ 0.5
9,U16G G68C A69G,0.556
10,C31G C49G C62U G67C G68A,0.539
11,U8G A14G G25A A36G A42U G68C,≤ 0.5
12,G18C G44A,0.604
13,C5U C46A C55G C66U A69U,≤ 0.5
14,A42U C66G,0.712
15,C4G U19C C24U,0.619
16,C22A C24A,0.54
17,U13A A42U G63A,0.699
18,U3C A21U G38C,0.668
19,A20G C24A C49U C66U A70C,≤ 0.5
20,A21G U47C C49U,0.773
21,A42G C46G C49U,0.744
22,G17A U19A A21C G44C,≤ 0.5
23,U35C G50A G67A,≤ 0.5
24,U2G C11G U19C A20G C24U C31G,≤ 0.5

row,Variant,yeast fitness
1,A20G A21U A70U,≤ 0.5
2,G12C A57C,0.545
3,U3C U8C C30G U35C A42G C49U G56A G58A A70C,≤ 0.5
4,G25A G41A,0.822
5,A36G A42C U47C,0.687
6,A20G C31G C60G,≤ 0.5
7,U7G C27U,0.792
8,U13G U32A C33A,≤ 0.5
9,A42U C46U,0.97
10,G38C A57G,0.617
11,U16G C27U U28A G52C U54A C66U,≤ 0.5
12,C4A G38C,0.652
13,G9C G17C C27G U35A C49A A69U,0.536
14,U26C C27U C62U,0.754
15,C11G U35A C66U,0.51
16,U7A A20G G23A U26G C66A,≤ 0.5
17,C46U G50A C66G,≤ 0.5
18,G18A C29U U35A A70U,≤ 0.5
19,G12C G25C C66G,≤ 0.5
20,U19A C61A,0.673
21,U2C C49A,0.685
22,A20G C29A C49U G63A,≤ 0.5
23,U47C G52A,0.724
24,U35C G51A,0.731

row,Variant,yeast fitness
1,A15C C31G,0.632
2,G18C C60A,≤ 0.5
3,A40C U64C,0.912
4,C31U A65G,1.11
5,A20U C34A C66A,≤ 0.5
6,G6A A20C A57C,≤ 0.5
7,C5G C30A C34G,≤ 0.5
8,G17A C34U U47A G68C,≤ 0.5
9,G56C A69C A70U,0.605
10,C27A U28C G67U A70G,≤ 0.5
11,U47C U53C,0.795
12,C5U C30G A36U G51A G52A,0.524
13,G63A C66A,0.72
14,C11U C29U U59C,≤ 0.5
15,G6A A69U,0.916
16,C11U G44A G50A C66G,0.511
17,C11G G41C C55U G58A,≤ 0.5
18,G39C A43G G44C A45U C49G G67C,0.558
19,A15G A36C G67C,≤ 0.5
20,C4A A42U A57U G58C,≤ 0.5
21,C4A A14C A21G C29A C34U A69U,≤ 0.5
22,C4U U7A A37C A40C G51A C55A G58A,≤ 0.5
23,U19A C30U C31A G58A G67C,≤ 0.5

# From the RNAGym collection of RNA variant scans (doi:10.1126/science.aae0568)
